Assay results taken from ChEMBL document CHEMBL2385035 (J Med Chem, 2013).
Calls of active or inactive are those of the source. The calls are words filed in the database; no cut-off is given here.

How the values were obtained:
[1] = Aqueous solubility of the compound; assay type: physicochemical; conditions: buffer
Rattus norvegicus [2] = assay: Antidiabetic activity in Zucker diabetic fatty rat assessed as reduction in blood HbA1c level at 0.05 to 10 mg/kg, po bid for 2 weeks measured on day 14 relative to vehicle-treated control; assay type: functional; design: scale not given: the % may be the effect or the level left; conditions: dose mg/kg 0.05-10
Procedure, shortened: (§1)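 Male ZDF rats, 8 weeks old, dosed orally twice daily for 14 days in two separate studies. Day-14 tail-vein blood sampled for HbA1c and for plasma glucose (nonfasted), insulin and total GLP-1. Compared with vehicle-treated animals, significance at p < 0.05.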

Mus musculus [3] = assay: In vivo inhibition of ASBT in C57BL/6J mouse assessed as increase in fecal bile acid excretion measured for 24 hrs; assay type: functional; conditions: Feces
[4] = target: T1, Ileal sodium/bile acid cotransporter (Rattus norvegicus, UniProt Q62633); assay: Inhibition of rat ASBT expressed in HEK293 cells assessed as inhibition of [3H]-taurocholate uptake after 90 mins by scintillation counting analysis; assay type: cell-based
T1 sequence (Q62633 whole entry): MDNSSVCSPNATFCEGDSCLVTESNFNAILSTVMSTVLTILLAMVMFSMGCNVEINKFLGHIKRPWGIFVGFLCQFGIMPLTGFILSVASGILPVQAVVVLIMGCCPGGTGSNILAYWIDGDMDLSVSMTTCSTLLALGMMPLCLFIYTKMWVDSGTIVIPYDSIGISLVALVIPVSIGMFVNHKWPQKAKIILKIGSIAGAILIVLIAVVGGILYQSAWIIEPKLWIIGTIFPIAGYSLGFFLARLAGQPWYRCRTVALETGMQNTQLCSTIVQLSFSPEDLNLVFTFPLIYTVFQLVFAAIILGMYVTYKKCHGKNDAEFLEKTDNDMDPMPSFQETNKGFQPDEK

[5] = Stability of the compound by glutathione trapping assay; assay type: physicochemical
[6] = target: T2, Ileal sodium/bile acid cotransporter (Mus musculus, UniProt P70172); assay: Inhibition of mouse ASBT expressed in HEK293 cells assessed as inhibition of [3H]-taurocholate uptake after 90 mins by scintillation counting analysis; assay type: cell-based
T2 sequence (P70172 whole entry): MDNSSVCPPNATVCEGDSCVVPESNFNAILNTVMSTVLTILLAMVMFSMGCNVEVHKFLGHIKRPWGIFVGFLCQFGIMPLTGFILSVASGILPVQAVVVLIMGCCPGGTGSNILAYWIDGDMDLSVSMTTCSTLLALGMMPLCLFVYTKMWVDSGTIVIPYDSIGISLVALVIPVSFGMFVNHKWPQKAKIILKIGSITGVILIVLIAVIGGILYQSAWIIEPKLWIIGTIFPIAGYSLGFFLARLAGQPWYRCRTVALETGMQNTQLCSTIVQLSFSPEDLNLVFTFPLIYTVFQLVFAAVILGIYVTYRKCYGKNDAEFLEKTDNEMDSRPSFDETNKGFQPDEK

Rattus norvegicus [7] = assay: Antidiabetic activity in portal vein cannulated lean Sprague-Dawley rat assessed as increase in portal vein total GLP-1 level at 10 mg/kg, po measured after 3 to 8 hrs; assay type: functional, organism-based; design: dose 10 mg/kg
Rattus norvegicus [8] = assay: Antidiabetic activity in Zucker diabetic fatty rat assessed as increase in total GLP-1 level at 0.05 to 10 mg/kg, po bid for 2 weeks measured on day 14 relative to vehicle-treated control; assay type: functional, organism-based; procedure, shortened: as §1
[9] = Cmax in Sprague-Dawley rat portal vein blood at 10 mg/kg, po; assay type: ADME, organism-based; design: dose 10 mg/kg, route oral
Procedure, shortened: (§2)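 Fed male SD rats given a single oral gavage dose of 10 mg/kg. Maximum parent drug concentration measured in portal vein blood and in systemic blood.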

Rattus norvegicus [10] = assay: In vivo inhibition of ASBT in portal vein cannulated lean Sprague-Dawley rat assessed as decrease in portal vein bile acid level at 10 mg/kg, po measured after 1 to 2 hrs relative to vehicle-treated control; assay type: functional, organism-based; design: dose 10 mg/kg
Rattus norvegicus [11] = assay: Antidiabetic activity in portal vein cannulated lean Sprague-Dawley rat assessed as increase in portal vein PYY level at 10 mg/kg, po measured after 3 to 8 hrs; assay type: functional, organism-based; design: dose 10 mg/kg
[12] = Cmax in Sprague-Dawley rat systemic blood at 10 mg/kg, po; assay type: ADME, organism-based; design: dose 10 mg/kg, route oral; procedure, shortened: as §2
Mus musculus [13] = assay: In vivo inhibition of ASBT in C57BL/6J mouse assessed as increase in fecal bile acid excretion measured for 24 hrs relative to 264W94; assay type: functional, Feces; design: concentration or dose not given beside the values
Rattus norvegicus [14] = assay: Antidiabetic activity in Zucker diabetic fatty rat assessed as reduction in non-fasted plasma glucose level at 0.05 to 10 mg/kg, po bid for 2 weeks measured on day 14 relative to vehicle-treated control; assay type: functional; design: scale not given: the % may be the effect or the level left; conditions: dose mg/kg 0.05-10; procedure, shortened: as §1
Rattus norvegicus [15] = assay: Antidiabetic activity in Zucker diabetic fatty rat assessed as increase in plasma insulin level at 0.05 to 10 mg/kg, po bid for 2 weeks measured on day 14 relative to vehicle-treated control; assay type: functional, organism-based; procedure, shortened: as §1
Rattus norvegicus [16] = assay: Antidiabetic activity in portal vein cannulated lean Sprague-Dawley rat assessed as effect on portal vein GIP level at 10 mg/kg, po measured after 3 to 8 hrs relative to vehicle-treated control; assay type: functional, organism-based; design: dose 10 mg/kg
Rattus norvegicus [17] = assay: Antidiabetic activity in Zucker diabetic fatty rat assessed as increase in fecal bile acid excretion at 0.05 to 10 mg/kg, po bid for 2 weeks measured for 24 hrs post last dose relative to vehicle-treated control; assay type: functional, Feces; conditions: dose mg/kg 0.05-10
[18] = Drug recovery in Sprague-Dawley rat feces at 10 mg/kg, po; assay type: ADME, organism-based; design: dose 10 mg/kg, route oral; conditions: read-out: Drug recovery
[19] = Apparent permeability in MDCK cells expressing MDR1 at 3 uM after 60 mins by LC-MS/MS analysis; assay type: ADME, cell-based, Canis lupus familiaris; conditions: dog
[20] = Half life in Sprague-Dawley rat intestine at 10 mg/kg, po; assay type: ADME, organism-based; design: dose 10 mg/kg, route oral
[21] = target: T3, Ileal sodium/bile acid cotransporter (Homo sapiens, UniProt Q12908); assay: Inhibition of human ASBT expressed in HEK293 cells assessed as inhibition of [3H]-taurocholate uptake after 90 mins by scintillation counting analysis; assay type: cell-based
T3 sequence (Q12908 whole entry): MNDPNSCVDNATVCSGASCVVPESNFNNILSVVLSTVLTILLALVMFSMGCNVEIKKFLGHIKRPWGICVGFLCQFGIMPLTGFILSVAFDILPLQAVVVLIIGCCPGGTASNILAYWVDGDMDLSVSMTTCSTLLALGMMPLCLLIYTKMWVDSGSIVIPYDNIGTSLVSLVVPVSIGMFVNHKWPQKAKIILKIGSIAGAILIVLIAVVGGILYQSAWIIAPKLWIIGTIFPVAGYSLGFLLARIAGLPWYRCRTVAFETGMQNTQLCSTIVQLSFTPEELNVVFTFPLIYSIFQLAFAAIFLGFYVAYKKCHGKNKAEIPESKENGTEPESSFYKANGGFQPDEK

Intestine = assay: Metabolic stability in Sprague-Dawley rat intestine assessed as formation of (7R,9R)-7-Butyl-7-ethyl-2-methoxy-5,5-dioxo-9-phenyl-6,7,8,9-tetrahydro-5H-5lambda(6)-thia-8-aza-benzocyclohepten-3-ol at 10 mg/kg, po after 2 to 24 hrs; assay type: ADME, organism-based; design: dose 10 mg/kg, route oral; conditions: in vivo
Rattus norvegicus [22] = assay: Antidiabetic activity in Zucker diabetic fatty rat assessed as reduction in non-fasted plasma glucose level at 0.001 to 10 mg/kg, po bid for 2 weeks measured on day 14 relative to vehicle-treated control; assay type: functional; design: scale not given: the % may be the effect or the level left; conditions: dose mg/kg 0.001-10; procedure, shortened: as §1
Rattus norvegicus [23] = assay: Antidiabetic activity in Zucker diabetic fatty rat assessed as increase in total GLP-1 level at 0.001 to 10 mg/kg, po bid for 2 weeks measured on day 14 relative to vehicle-treated control; assay type: functional, organism-based; procedure, shortened: as §1
Cynomolgus monkey = assay: Cmax in cynomolgous monkey systemic blood at 3 mg/kg, po; assay type: ADME, organism-based, Macaca fascicularis; design: dose 3 mg/kg, route oral; conditions: in vivo, BLD = below limit of detection
Procedure, shortened: (§3)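 Solution dosed orally to fed SD rats (10 mg/kg), male beagle dogs (10 mg/kg) or cynomolgous monkeys (3 mg/kg). Parent compound measured in systemic circulation; rat lower limit of quantitation 1 ng/mL.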

[24] = Thermal stability of the compound; assay type: physicochemical
Rattus norvegicus [25] = assay: Antidiabetic activity in Zucker diabetic fatty rat assessed as increase in plasma insulin level at 0.001 to 10 mg/kg, po bid for 2 weeks measured on day 14 relative to vehicle-treated control; assay type: functional, organism-based; procedure, shortened: as §1
[26] = Cmax in beagle dog systemic blood at 10 mg/kg, po; assay type: ADME, organism-based, Canis lupus familiaris; design: dose 10 mg/kg, route oral; procedure, shortened: as §3
[27] = Aqueous solubility of the compound at pH 7.4; assay type: physicochemical; conditions: buffer
Rattus norvegicus [28] = assay: Antidiabetic activity in Zucker diabetic fatty rat assessed as reduction in blood HbA1c level at 0.001 to 10 mg/kg, po bid for 2 weeks measured on day 14 relative to vehicle-treated control; assay type: functional; design: scale not given: the % may be the effect or the level left; conditions: dose mg/kg 0.001-10; procedure, shortened: as §1

| SMILES | solubility [1] [µg/mL] | ED50 (Mus musculus [3]) [mg/kg] | IC50 [4] [nM] | IC50 [6] [nM] | Cmax [9] [ng/mL] | Cmax [12] [ng/mL] | Efficacy (Mus musculus [13]) [%] | fold change (FC) (Rattus norvegicus [17]) | dose excreted [18] [%] | Papp at 1 h, 3 µM [19] [×10⁻⁶ cm/s] | half-life [20] [h] | IC50 [21] [nM] | other results |
| --- | --- | --- | --- | --- | --- | --- | --- | --- | --- | --- | --- | --- | --- |
| CCCC[C@]1(CC)CS(=O)(=O)c2cc(CP(=O)(O)O)c(OC)cc2[C@@H](c2ccccc2)N1 | ≥ 200 | 0.12 | 0.9 | 0.5 | 14 | 3 | 92 | 7 | 87 | 0.7 | > 12 |  | Activity (Rattus norvegicus [2]): 1.3%; Stability [5]: Unstable; Activity (Rattus norvegicus [7]): Active; Activity (Rattus norvegicus [8]): Active; inhibition (Rattus norvegicus [10]): Active; Activity (Rattus norvegicus [11]): Active; Activity (Rattus norvegicus [14]): >50%; Activity (Rattus norvegicus [15]): Active; Activity (Rattus norvegicus [16]): inactive |
| CCCC[C@]1(CC)CS(=O)(=O)c2cc(OC)c(OC)cc2[C@@H](c2ccccc2)N1 |  | 0.13 | 22 | 3 | 100 | 19 | 100 |  | 3 | 10.7 |  | 180 | Stability (Intestine): Unstable |
| CCCC[C@]1(CC)CS(=O)(=O)c2cc(CNC(CC(=O)O)CC(=O)O)c(OC)cc2[C@@H](c2ccccc2)N1 [LINERIXIBAT] | ≥ 200 | 0.022 | 1.9 | 2.1 | 4 |  | 94 | 7 | 98 | 0.7 | > 12 | 42 | Activity (Rattus norvegicus [22]): >50%; Activity (Rattus norvegicus [23]): Active; Cmax (Cynomolgus monkey): BLD; Stability [24]: Stable; Activity (Rattus norvegicus [25]): Active; Cmax [26]: 6 ng/mL; solubility [27]: > 7000 µg/mL; Activity (Rattus norvegicus [28]): 1.3% |
